Rows were chosen to be rich in hits. Some 2.2% of all compounds tested hit in one or more screens of this group.
V-ATPase pH – yeast V-ATPase proton transport regulation by pHLuorin. response, % at 10 µM. AID 504577. S. cerevisiae, pHLuorin cytosolic pH fluorescence. 0.37% of 350,000 active; in the data active means response mostly above about 7.3%, no sharp cut-off; inactive means mostly below about 5.4%; further: actives read high
CendR NRP1 mod – NRP-1/CendR interaction modulation; O14786; FAM-RPARPAR peptide binding to NRP-1, fluorescence polarization; inhibition, % at 25 µM; 0.85% of 360,000 active;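 active means inhibition or corrected inhibition above about 18%, plus a signal ratio from 0.5 to 1.5, limit read from the data, passing the limit was not always enough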
Exocytosis inh – lytic granule exocytosis inhibition; TALL-104 LAMP-1 surface exposure, flow cytometry; cells stimulated with thapsigargin and PMA; inhibition, % at 10 µM; 0.66% of 360,000 active;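 active means inhibition above about 55%, limit read from the data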
ARFGAP1 inhibitor – rat ARFGAP1 inhibition. Q62848. Arfgap1-stimulated ARF1 GTP hydrolysis, GDP FP detection. inhibition, % at 16.5 µM. 0.26% of 360,000 active;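 active means inhibition above a per-plate limit, mean inhibition of low control wells plus 3 SD, cut at about 25% in these data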;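 further: 0% = DMSO wells with enzyme and 100% = wells lacking Arfgap1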
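Assay system: Rat Arfgap1 GAP domain (His6, aa 1-136), purified enzyme | Buffer or medium: HEPES 25 mM pH 7.5, NaCl 150 mM, MgCl2, DTT | Schedule: GTP hydrolysis reaction 2 h at 25 °C | Signal: FP of antibody-bound GDP Alexa 633 tracer, ex 620/em 688 nm | Measure: Percent inhibition of Arfgap1-stimulated GTP hydrolysis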
ASAP1 GAP inh – ASAP1 ArfGAP inhibition | 0.19% of 360,000 active | ASAP1-stimulated ARF1 GTP hydrolysis, GDP FP detection | inhibition, % at 16.5 µM | Q9ULH1; in the data active means inhibition above about 25%;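 further: 0% = vehicle with enzyme and substrate and 100% = no enzyme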
The depositor's hits bear a star; ? = inconclusive; nt = no result given.

SMILES | V-ATPase pH | CendR NRP1 mod | Exocytosis inh | ARFGAP1 inhibitor | ASAP1 GAP inh
O=c1c2cn[nH]c2nc(SCc2ccccc2F)n1-c1ccc(Br)cc1 | -4.0 | 25.5* | -2.2 | 13.3 | -1.6
Cc1ccnc(NC(=O)COc2ccc3oc4c(c3c2)CCCC4)c1 | 6.1 | 44.2* | -4.8 | 7.0 | -14.0
CCOc1cc(NC(=S)NCCCN2CCOCC2)c(OCC)cc1NC(=O)c1cccs1 | -0.6 | 23.5* | 2.1 | -1.5 | 8.0
COc1ccc(-c2csc(NCCc3nc4cc(C(=O)NCCCO)ccc4n3Cc3ccc(C)cc3)n2)cc1 | 1.2 | 27.0* | -23.7 | -0.2 | -5.5
COC(=O)[C@]12C[C@H](CC(=O)NCC3CCCCC3)C(=O)N(CCC3=CCCCC3)C1=C[C@H](COCc1ccccc1)O[C@@H]2C | nt | nt | nt | 2.2 | 1.1
COc1ccc(CN2C(=O)[C@@H]3Cc4c([nH]c5ccccc45)C(C)(C)N3C2=O)cc1 | 3.6 | -9.5 | 2.7 | -6.4 | 10.0
CN(C)c1ccc(C=C2SC(=S)N(Cc3ccco3)C2=O)cc1 | 4.1 | 128.2 | 104.6* | 2.8 | -3.3
COc1ccc(/C=C2\SC(=S)N(CC(=O)OCC(=O)Nc3ccc(C)cc3Cl)C2=O)cc1 | -1.2 | 33.5* | 0.0 | -2.6 | -7.2
C#CCOCCOCCOCCNc1nc(N2CCN(C(=O)[C@H](C(C)C)n3cc(CCO)nn3)CC2)nc(N2CCN(C(=O)[C@H](Cc3ccc(O)cc3)n3cc(CCO)nn3)CC2)n1 | 0.0 | 28.8* | 17.3 | 3.9 | 9.2
O=C(N/N=C/c1ccc2c(c1)OCO2)c1cc(-c2ccccc2)nc2ccccc12 | 3.8 | 26.2* | -4.7 | 0.6 | 6.9
Cc1ccc(C)c(N2CCN(C(=O)c3ccc(Cn4c(=O)[nH]c5ccccc5c4=O)cc3)CC2)c1 | 2.5 | 2.3 | 0.7 | 2.3 | -2.9
COC(=O)[C@]12C[C@H](CC(=O)NCCCCc3ccccc3)C(=O)N(Cc3ccccc3)C1=C[C@H](C(C)(C)C)O[C@@H]2C | nt | nt | nt | 2.0 | -9.8
Clc1ccc(-c2nc(N3CCCCC3)nc3ccccc23)cc1 | -24.0 | -45.4 | -3.2 | 5.5 | 5.9
Nc1nc2c(ncn2[C@@H]2O[C@H](C(=O)N[C@H](Cc3ccccc3)C(=O)O)[C@@H](O)[C@H]2O)c(=O)[nH]1 | nt | nt | nt | -9.2 | -4.1
COc1c2ccoc2cc2oc(=O)ccc12 | 0.3 | 3.9 | -8.6 | -6.7 | 12.4
Cc1[nH]c(=O)c(C#N)c(C)c1Cl | 1.7 | 26.5* | 2.1 | 12.2 | -8.0
COC(=O)N1C[C@H](OCc2ccc3c(c2)OCO3)[C@H]2C[C@@H]1c1ccccc1O2 | nt | nt | nt | 6.7 | 6.2
COc1ccc(NS(=O)(=O)c2ccc3c(c2)CCC(=O)N3)c(OC)c1 | 18.5* | -15.6 | -4.2 | nt | nt
C[C@@]12CCC3[C@@](CCC4[C@@]3(C)CCC[C@@]4(C)C(=O)NC3CCCCC3)(CC1=O)C2 (some centres not stated) | 0.1 | 32.2* | 8.1 | 1.7 | -11.1
CCOC(=O)C1=CCC(c2ccccc2)N(S(=O)(=O)c2ccccc2C)C1 (configuration not stated) | nt | 12.4 | 2.0 | 0.2 | 2.4
COC(=O)C1=C(C)N(C)C(=NCC2CC2)NC1c1cccc(F)c1 (configuration not stated) | nt | nt | nt | -11.5 | -9.0
CSCCCNC(=S)N1CCN(c2ccc(C(C)=O)cc2)CC1 | 0.3 | 24.2* | -1.4 | -14.0 | 4.3
O=C1CCc2cc(S(=O)(=O)Nc3ccc(F)cc3)cc3c2N1CC3 | -0.1 | 10.1 | -1.9 | 9.6 | 11.7
COc1cc(C(=O)O)ccc1OCc1ccccc1 | nt | nt | nt | 4.6 | 2.9
O=C(Cn1c(=S)[nH]c2ccccc21)c1ccccc1 | -0.5 | 32.8* | 1.5 | 5.3 | -1.1
SMILES | V-ATPase pH | CendR NRP1 mod | Exocytosis inh | ARFGAP1 inhibitor | ASAP1 GAP inh
COC(=O)c1cc2c(c3c4cc(OC)ccc4n(S(=O)(=O)c4ccc(OC)cc4)c13)C(=O)N(Cc1ccc(N(C)C)cc1)C2 | nt | nt | nt | 2.5 | 11.5
Cc1ccc(NC(=O)C2CC(=O)N(c3ccccc3Cl)C2)cc1S(=O)(=O)N1CCOCC1 (configuration not stated) | 0.1 | 2.1 | -1.8 | -11.1 | 3.4
COC(=O)[C@]12C[C@H](CC(=O)NCCC(C)C)C(=O)N(Cc3ccccc3)C1=C[C@H](C(C)(C)C)O[C@@H]2C | nt | nt | nt | 2.4 | -10.4
Cc1cccc(S(=O)(=O)NC(=O)C2(C)CCN2C(=O)Cc2ccccc2)c1 (configuration not stated) | nt | 0.7 | -0.2 | 1.0 | 1.3
COc1cc(C(C)=O)ccc1OCC(=O)N1CCC(Cc2ccccc2)CC1 | 2.0 | -0.3 | ? | -1.3 | 9.4
O=[N+]([O-])c1ccc(Nc2nc(N/N=C/c3cccc(F)c3)nc(N3CCCC3)n2)cc1 | -1.7 | 1.5 | 2.3 | 6.3 | 6.6
Cc1cccc(NC(=S)Nc2cccc(C)n2)n1 | -2.9 | 16.8 | 72.6* | -3.4 | -5.1
Cc1ccc(C(O)CN2C3=NCCN3c3ccccc32)cc1 (configuration not stated) | nt | 56.0* | -0.8 | 2.4 | -2.0
CCCCCCCCN1C(=O)[C@@H](CC(=O)N2CCCCC2)C[C@@]2(C(=O)OC)C1=C[C@H](C(C)(C)C)O[C@@H]2C | nt | nt | nt | 10.7 | -11.9

Screening results as filed in PubChem.
